ChEMBL document CHEMBL1155468, “Syntheses and evaluation of anticonvulsant profile and teratogenicity of novel amide derivatives of branched aliphatic carboxylic acids with 4-aminobenzensulfonamide” (J Med Chem, 2010)
The source made the active and inactive calls. No cut-off for these calls is given here.

Key:
[1] = species on record: Rattus norvegicus; assay: Protective index, ratio of TD50 for rat to ED50 for maximal electroshock-induced rat seizure model
[2] = system: Mus musculus; assay: Anticonvulsant activity in CF1 albino mouse assessed as inhibition of subcutaneous pentylenetetrazole-induced seizures at 30 mg/kg, ip after 0.5 hrs; type: functional, organism-based; set-up: dose 30 mg/kg
How it was run: (§1)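 Adult male CF no. 1 albino mice (18-25 g) dosed ip with compound suspended in 0.5% methylcellulose (0.01 mL/g). Convulsant: pentylenetetrazol dissolved in 0.9% saline as a 0.85% solution for mice, given subcutaneously.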

[3] = system: Mus musculus; assay: Anticonvulsant activity in CF1 albino mouse assessed as inhibition of subcutaneous pentylenetetrazole-induced seizures at 100 mg/kg, ip after 0.5 hrs; type: functional, organism-based; set-up: dose 100 mg/kg
How it was run: as §1

[4] = system: Mus musculus; assay: Anticonvulsant activity in CF1 albino mouse assessed as inhibition of subcutaneous pentylenetetrazole-induced seizures at 300 mg/kg, ip after 0.5 hrs; type: functional, organism-based; set-up: dose 300 mg/kg
How it was run: as §1

[5] = system: Mus musculus; assay: Anticonvulsant activity in CF1 albino mouse assessed as inhibition of subcutaneous pentylenetetrazole-induced seizures at 30 mg/kg, ip after 4 hrs; type: functional, organism-based; set-up: dose 30 mg/kg
How it was run: as §1

[6] = system: Mus musculus; assay: Anticonvulsant activity in CF1 albino mouse assessed as inhibition of subcutaneous pentylenetetrazole-induced seizures at 100 mg/kg, ip after 4 hrs; type: functional, organism-based; set-up: dose 100 mg/kg
How it was run: as §1

[7] = system: Mus musculus; assay: Anticonvulsant activity in CF1 albino mouse assessed as inhibition of maximal electroshock-induced seizures at 30 mg/kg, ip after 0.5 hrs; type: functional, organism-based; set-up: dose 30 mg/kg
How it was run: (§2)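 Test compounds suspended in 0.5% methylcellulose and given ip to adult male CF no. 1 albino mice (18-25 g) at 0.01 mL/g body weight before maximal electroshock challenge.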

[8] = system: Mus musculus; assay: Anticonvulsant activity in CF1 albino mouse assessed as inhibition of maximal electroshock-induced seizures at 100 mg/kg, ip after 0.5 hrs; type: functional, organism-based; set-up: dose 100 mg/kg
How it was run: as §2

[9] = system: Mus musculus; assay: Anticonvulsant activity in CF1 albino mouse assessed as inhibition of maximal electroshock-induced seizures at 300 mg/kg, ip after 0.5 hrs; type: functional, organism-based; set-up: dose 300 mg/kg
How it was run: as §2

[10] = system: Mus musculus; assay: Anticonvulsant activity in CF1 albino mouse assessed as inhibition of maximal electroshock-induced seizures at 30 mg/kg, ip after 4 hrs; type: functional, organism-based; set-up: dose 30 mg/kg
How it was run: as §2

[11] = system: Mus musculus; assay: Anticonvulsant activity in CF1 albino mouse assessed as inhibition of maximal electroshock-induced seizures at 100 mg/kg, ip after 4 hrs; type: functional, organism-based; set-up: dose 100 mg/kg
How it was run: as §2

[12] = system: Mus musculus; assay: Anticonvulsant activity in CF1 albino mouse assessed as inhibition of maximal electroshock-induced seizures at 300 mg/kg, ip after 4 hrs; type: functional, organism-based; set-up: dose 300 mg/kg
How it was run: as §2

[13] = system: Mus musculus; assay: Anticonvulsant activity in CF1 albino mouse assessed as inhibition of subcutaneous pentylenetetrazole-induced seizures at 300 mg/kg, ip after 4 hrs; type: functional, organism-based; set-up: dose 300 mg/kg
How it was run: as §1

[14] = system: Mus musculus; assay: Neurotoxicity in CF1 albino mouse assessed as motor impairment at 30 mg/kg, ip after 0.5 hrs; type: toxicity, organism-based; set-up: dose 30 mg/kg, route intraperitoneal; conditions: in vivo
[15] = system: Mus musculus; assay: Neurotoxicity in CF1 albino mouse assessed as motor impairment at 100 mg/kg, ip after 0.5 hrs; type: toxicity, organism-based; set-up: dose 100 mg/kg, route intraperitoneal; conditions: in vivo
[16] = system: Mus musculus; assay: Neurotoxicity in CF1 albino mouse assessed as motor impairment at 300 mg/kg, ip after 0.5 hrs; type: toxicity, organism-based; set-up: dose 300 mg/kg, route intraperitoneal; conditions: in vivo
[17] = system: Mus musculus; assay: Neurotoxicity in CF1 albino mouse assessed as motor impairment at 30 mg/kg, ip after 4 hrs; type: toxicity, organism-based; set-up: dose 30 mg/kg, route intraperitoneal; conditions: in vivo
[18] = system: Mus musculus; assay: Neurotoxicity in CF1 albino mouse assessed as motor impairment at 100 mg/kg, ip after 4 hrs; type: toxicity, organism-based; set-up: dose 100 mg/kg, route intraperitoneal; conditions: in vivo
[19] = system: Mus musculus; assay: Neurotoxicity in CF1 albino mouse assessed as motor impairment at 300 mg/kg, ip after 4 hrs; type: toxicity, organism-based; set-up: dose 300 mg/kg, route intraperitoneal; conditions: in vivo
[20] = system: Rattus norvegicus; assay: Neurotoxicity in Sprague-Dawley rat assessed as motor impairment at 30 mg/kg, po after 0.25 to 4 hrs; conditions: in vivo
[21] = system: Rattus norvegicus; assay: Anticonvulsant activity in Sprague-Dawley rat assessed as inhibition of maximal electroshock-induced seizures at 30 mg/kg, po after 1 hr
[22] = system: Rattus norvegicus; assay: Anticonvulsant activity in Sprague-Dawley rat assessed as inhibition of maximal electroshock-induced seizures at 30 mg/kg, po after 30 mins
[23] = system: Rattus norvegicus; assay: Anticonvulsant activity in Sprague-Dawley rat assessed as inhibition of maximal electroshock-induced seizures at 30 mg/kg, po after 15 mins
[24] = system: Rattus norvegicus; assay: Anticonvulsant activity in po dosed rat assessed as inhibition of maximal electroshock-induced seizures
[25] = system: Rattus norvegicus; assay: Anticonvulsant activity in Sprague-Dawley rat assessed as inhibition of maximal electroshock-induced seizures at 30 mg/kg, po after 2 hrs

For CCCC(CCC)C(=O)Nc1nnc(S(N)(=O)=O)s1, the “Ratio TD50/ED50” value [1] was >50.

With CC(C)(C)C(=O)NCc1ccc(S(N)(=O)=O)cc1 the Activity [2] was “inactive”, the Activity [3] was “inactive” and the Activity [4] was “inactive”. The Activity [5] was “inactive”, the Activity [6] was “inactive” and the Activity [7] was “inactive”. The Activity [8] was “inactive”, the Activity [9] was “inactive” and the Activity [10] was “inactive”. The Activity [11] was “inactive”, the Activity [12] was “inactive” and the Activity [13] was “inactive”. For the same compound, the Activity [14] was “Non-toxic”, the Activity [15] was “Non-toxic” and the Activity [16] was “Non-toxic”. The Activity [17] was “Non-toxic”, the Activity [18] was “Non-toxic” and the Activity [19] was “Non-toxic”.

CCC(C(=O)Nc1ccc(S(N)(=O)=O)cc1)C(C)(C)C (stereo unspecified) was tested, and the Activity [2] was “inactive”, the Activity [3] was “inactive” and the Activity [4] was “inactive”. The Activity [5] was “inactive”, the Activity [6] was “inactive” and the Activity [7] was “inactive”. The Activity [8] was “inactive”, the Activity [9] was “inactive” and the Activity [10] was “inactive”. The Activity [12] was “Active”, the Activity [13] was “inactive” and the Activity [14] was “Non-toxic”. The Activity [15] was “Non-toxic”, the Activity [16] was “Non-toxic” and the Activity [17] was “Non-toxic”. For the same compound, the Activity [18] was “Non-toxic”, the Activity [19] was “Non-toxic” and the Activity [20] was “Non-toxic”. For the same compound, the Activity [21] was “inactive”, the Activity [22] was “inactive” and the Activity [23] was “inactive”.

For CC(C)(C)CC(=O)NCc1ccc(S(N)(=O)=O)cc1, the Activity [2] was “inactive”, the Activity [3] was “inactive” and the Activity [4] was “inactive”. For the same compound, the Activity [5] was “inactive”, the Activity [6] was “inactive” and the Activity [7] was “inactive”. For the same compound, the Activity [8] was “inactive”, the Activity [9] was “inactive” and the Activity [10] was “inactive”. For the same compound, the Activity [12] was “Active”, the Activity [13] was “inactive” and the Activity [14] was “Non-toxic”. The Activity [15] was “Non-toxic”, the Activity [16] was “Non-toxic” and the Activity [17] was “Non-toxic”. The Activity [18] was “Non-toxic”, the Activity [19] was “Non-toxic” and the Activity [20] was “Non-toxic”. The Activity [22] was “inactive” and the Activity [23] was “inactive”.

CCC(CC)C(=O)NCCc1ccc(S(N)(=O)=O)cc1 was tested, and the Activity [2] was “inactive”, the Activity [3] was “inactive” and the Activity [4] was “inactive”. For the same compound, the Activity [5] was “inactive”, the Activity [6] was “inactive” and the Activity [7] was “inactive”. The Activity [8] was “inactive”, the Activity [9] was “inactive” and the Activity [10] was “Active”. For the same compound, the Activity [12] was “Active”, the Activity [13] was “inactive” and the Activity [14] was “Non-toxic”. For the same compound, the Activity [15] was “Non-toxic”, the Activity [16] was “Non-toxic” and the Activity [17] was “Non-toxic”. The Activity [18] was “Non-toxic”, the Activity [19] was “Non-toxic” and the Activity [20] was “Non-toxic”.

With CCCC(CCC)C(=O)Nc1ccc(S(N)(=O)=O)cc1 the ED50 [24] was 21 mg/kg.

CC1(C)C(C(=O)Nc2ccc(S(N)(=O)=O)cc2)C1(C)C was tested, and the ED50 [24] was 26 mg/kg.

CCC(C)C(CC)C(=O)Nc1ccc(S(N)(=O)=O)cc1 (stereo unspecified) was tested, and the Activity [2] was “inactive”, the Activity [3] was “inactive” and the Activity [4] was “inactive”. The Activity [5] was “inactive”, the Activity [6] was “inactive” and the Activity [7] was “inactive”. The Activity [10] was “inactive”, the Activity [11] was “Active” and the Activity [12] was “Active”. The Activity [13] was “inactive”, the Activity [14] was “Non-toxic” and the Activity [15] was “Non-toxic”. The Activity [16] was “Non-toxic”, the Activity [17] was “Non-toxic” and the Activity [18] was “Non-toxic”. The Activity [19] was “Non-toxic”, the Activity [20] was “Non-toxic” and the Activity [25] was “Active”. For the same compound, the Activity [22] was “inactive” and the Activity [23] was “inactive”.

CC1(C)C(C(=O)Nc2nnc(S(N)(=O)=O)s2)C1(C)C was tested, and the “Ratio TD50/ED50” value [1] was >50.
